Source: PubChem BioAssay (several laboratories)
Tn7 DDE FP – inhibitors of Tn7 peptide binding to human fibrin DD(E) | FP displacement of FITC-Tn7 peptide from fibrin DD(E); 0% = median of compound wells per plate | actives 0.13% (n = 370,000) | inhibition, % at 8.3 µM | P02675 | AID 720508;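 active = inhibition above the mean of compounds falling within the control limits plus 3 SD of them, cut at about 14% in these data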;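 note: 0% = plate median of compound wells and 100% = 10 µM Aha-Tn7 peptide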
Target sequence (P02675 whole entry, looked up): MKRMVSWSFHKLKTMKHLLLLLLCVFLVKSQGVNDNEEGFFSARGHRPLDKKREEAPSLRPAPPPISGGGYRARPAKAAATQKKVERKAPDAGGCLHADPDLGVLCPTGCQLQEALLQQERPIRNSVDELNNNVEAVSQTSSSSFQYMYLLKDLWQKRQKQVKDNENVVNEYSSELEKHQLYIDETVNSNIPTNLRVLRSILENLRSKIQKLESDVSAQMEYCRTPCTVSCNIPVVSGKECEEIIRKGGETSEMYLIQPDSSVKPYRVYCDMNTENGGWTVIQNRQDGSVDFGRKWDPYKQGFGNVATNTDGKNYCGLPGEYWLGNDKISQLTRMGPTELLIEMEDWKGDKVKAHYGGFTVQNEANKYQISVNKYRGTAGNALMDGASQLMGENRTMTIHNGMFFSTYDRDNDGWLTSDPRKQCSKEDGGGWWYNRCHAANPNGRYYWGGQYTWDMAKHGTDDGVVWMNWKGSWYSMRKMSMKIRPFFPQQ
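assay system = human clot-derived fibrin DD(E) complex | quantity = Fibrin-DD(E) at 2 µM final | timing = 10 min preincubation, 3 h with tracer, room temperature | signal = fluorescence polarization | measure = percent inhibition | benchmarks = high control wells with 10 µM unlabelled Aha-Tn7 peptide (full inhibition) | replicates = singlicate testing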
CRFR2-BP antag – antagonists of CRF-binding protein/CRF-R2 receptor complex; HEK293 CRF-R2/CRF-BP, CRF-induced calcium fluorescence; actives 0.59% (n = 350,000); inhibition, % at 11.8 µM; AID 588475;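 active = inhibition of the ligand-induced calcium signal above about 50% at the single tested concentration, limit read from the data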
Tn6 DDE FP – DD(E)-Tn6 binding inhibition, primary FP screen; P02675; Fibrin DD(E) TRITC-Tn6 fluorescence polarization displacement; inhibition, % at 8.3 µM; actives 0.21% (n = 370,000); AID 720509;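 active = inhibition above a per-campaign cutoff: mean of compounds within control limits plus 3 SD, cut at about 15% in these data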;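 note: 0% = median of all compound wells on the plate and 100% = blocking peptide control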
CRFR2-BP ag – CRF-BP/CRF-R2 complex agonism | actives 0.46% (n = 350,000) | HEK293 CRF-R2/CRF-BP, calcium dye fluorescence (FLIPR); percent of saturating CRF peptide response | activation, % at 13.2 µM;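 active = activation of at least 50%, plus an integration ratio under a set limit after plate pattern correction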;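 note: plate controls were neutral control wells without compound for no effect and CRF at EC100 for full effect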
DDE Tn6 FP ctr – DD(E)-Tn6 binding inhibition, counter-screen; AID 720621; Fibrin DD(E), TRITC-Tn6 fluorescence polarization displacement; 0% = median of compound wells, not DMSO; actives 2% (n = 680); inhibition, % at 8.3 µM; shares compounds with Tn6 DDE FP;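 active = inhibition above the mean of test compounds lying between the control limits plus 3 SD of those, cut at about 14% in these data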;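 note: 0% = median of compound wells and 100% = wells with Aha-Tn7 blocking peptide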
DDE Tn6 confirm – confirmation of inhibitors of Tn6 binding to human fibrin DD(E); shares compounds with Tn6 DDE FP; FP displacement of TRITC-Tn6 peptide from DD(E); 0% = per-plate median of test wells; inhibition, % at 8.3 µM; actives 10% (n = 680); AID 720631;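 active = inhibition above the mean of compounds lying within the control limits plus 3 SD, cut at about 16% in these data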;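 note: 100% = high control wells holding a competing inhibitor peptide at 10 µM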
Starred values were filed as active, the others as inactive; . = no result given; + = active, no number. This is a sample that favours compounds with a hit; in the whole collection about 1.2% have one here.

SMILES	Tn7 DDE FP	CRFR2-BP antag	Tn6 DDE FP	CRFR2-BP ag	DDE Tn6 FP ctr	DDE Tn6 confirm
COc1ccc(C#Cc2cnc3c(c2)C(=O)N([C@H](C)CO)C[C@@H](C)[C@H](CN(C)C(=O)CN(C)C)O3)cc1	-4.5	-3.2	-7.8	-0.3	.	.
COC(=O)[C@]1(CNC(=O)c2cc(F)ccc2F)CC(=O)N(C)[C@@H]1c1ccccc1	-1.4	.	2.2	.	.	.
CCCCC(=Nc1ccc(N)cc1)C1=C(O)C(C(=O)OC)C(C)(C)CC1=O (stereo not drawn)	3.6	-26.9	120.6*	7.1	-4.3	8.9
CCOC(=O)c1ccc(-c2ccc(/C=C(\C#N)C(=O)NCC3CCCO3)o2)cc1 (stereo not drawn)	5.8	-8.3	17.6*	2.3	-5.3	-9.0
Fc1ccc(Cn2ccc3ccc(-c4ccc5ccn(Cc6ccccc6)c5c4)cc32)cc1	0.0	.	10.5	.	.	.
O=C(Nc1ccc(S(=O)(=O)Nc2ncccn2)cc1)C1CC(=O)N(c2ccc(Cl)cc2)C1 (stereo not drawn)	5.1	-6.9	16.6*	-0.7	-0.7	-4.3
CCOC(=O)CC[C@@H]1CC[C@]2(CCCN(C(=O)c3ccccc3)C2)O1	-7.3	.	-2.2	.	.	.
CC(C)CN1C(=O)[C@]2(CC(=O)N(C)C2c2ccccc2)c2cc(-n3cc(CO)nn3)ccc21 (stereo partly drawn)	-4.5	.	2.0	.	.	.
COCCn1c(COc2cccc(OC)c2)nnc1SCC(=O)NC1CCCC1	10.6	0.7	-7.9	-1.2	.	.
CC(=O)Nc1ccc2c(c1)C(C)(C)C(C)N2C (stereo not drawn)	-4.6	21.0	22.4*	27.9	2.4	7.0
CCOC(=O)c1nc(NNC(=O)c2ccc([N+](=O)[O-])cc2)sc1C	-4.4	-0.9	0.3	4.3	.	.
CCN(CC)c1ccc(/C=c2\sc3nc4ccccc4n3c2=O)c(O)c1	4.0	-152.9	17.9*	164.6*	1.0	8.2
O=C(COc1ccccc1)Nc1cccc(-c2nn[nH]n2)c1	1.7	-3.8	-3.3	-1.9	.	.
COc1ccccc1NS(=O)(=O)c1cccc(NC(=O)Nc2cccc(Cl)c2)c1	4.9	-6.5	43.4*	5.2	8.7	16.7*
CCCCCCCCNC(=O)C1CSCCS(=O)(=O)N1Cc1ccc(OC)cc1 (stereo not drawn)	3.0	.	-8.9	.	.	.
O=C1Nc2ccccc2N(O)N1c1cc(-c2ccccc2Cl)no1	2.5	-6.5	7.8	-0.1	.	.
CCOC(=O)C1(CC2CCCCO2)CCN(Cc2nccn2-c2cccc(C)c2)CC1 (stereo not drawn)	-4.6	6.6	5.6	0.3	.	.
CCOC(=O)N1C(=O)C[C@](Sc2ccc(OC)cc2)(C(=O)N2CCOCC2)[C@H]1c1ccc(OC)cc1	7.6	.	1.0	.	.	.
Cc1ccc(C)c(Cn2nnc3c(=O)[nH]c(C4CCN(S(=O)(=O)c5ccc(S(=O)(=O)NC6CC6)cc5)CC4)nc32)c1	-2.2	-5.6	18.5*	2.5	6.3	6.4
O=C(Cc1ccccc1)NCCCc1ccccc1	2.2	-7.0	1.4	-0.8	.	.
CCOC(=O)Cc1cc(-c2ccc(O)cc2)nc2ccc3ccccc3c12	-5.1	11.5	-12.2	-1.6	.	.
CSc1ccc(S(=O)(=O)N2CC(=O)Nc3ccccc32)cc1	-6.2	-3.2	15.8*	-0.3	3.9	4.1
COc1cc(OC)cc(C(=O)N(CN2CCCC2=O)c2ccccc2OC)c1	3.9	-19.5	15.8*	-0.2	1.9	2.4
CCOC(=O)C(=CNc1ccc(C)cc1C)C(=O)OCC	2.6	-3.5	15.3*	-0.3	7.9	4.1
COc1cc(N)c2ncccc2c1Br	6.2	-10.1	19.3*	1.5	0.5	-1.3
SMILES	Tn7 DDE FP	CRFR2-BP antag	Tn6 DDE FP	CRFR2-BP ag	DDE Tn6 FP ctr	DDE Tn6 confirm
COC(=O)c1cccc(NC(=S)N2CCN(c3ccccc3F)CC2)c1	4.1	-11.0	18.1*	0.3	2.4	-7.5
O=C1/C(=C\c2cc([N+](=O)[O-])ccc2O)SC(=S)N1Cc1ccc(Cl)cc1	-11.8	-84.8	17.2*	140.0*	-23.9	-1.3
COC(=O)c1cc2c(c3c4cc(F)ccc4n(S(=O)(=O)c4ccc(C)cc4)c13)C(=O)N(Cc1ccc(N(C)C)cc1)C2	8.3	.	-1.4	.	.	.
CC(=O)Nc1cccc(C(C)C2=CCCCC2)c1 (stereo not drawn)	-4.5	.	6.0	.	.	.
O=C(COC(=O)c1ccc(Sc2ncn[nH]2)c([N+](=O)[O-])c1)Nc1cccc(Cl)c1F	2.4	.	15.6*	.	8.2	6.2
COc1ccc(/C=N/N2C(=O)CN(C(=O)c3ccccc3)C2c2ccc(OC)cc2)cc1 (stereo not drawn)	-6.0	-16.5	2.5	0.2	.	.
COC(=O)[C@]12C[C@H](CC(=O)NCc3cccc4ccccc34)C(=O)N(Cc3ccco3)C1=C[C@H](C(C)(C)C)O[C@@H]2C	-0.7	.	-3.0	.	.	.
O=C1NC[C@@H](c2ccccc2)OC(=O)[C@@H](Cc2ccc(F)cc2)CC/C=C/C[C@@H]1CC(=O)N(CCO)Cc1ccccc1	7.8	2.6	16.0*	-0.4	7.2	-0.1
COc1ccc(NC(=O)CC(C)(C)C)c([N+](=O)[O-])c1	4.5	20.6	16.2*	-0.1	5.3	1.5
O=C(NCCCC1CCCC1)C1CCC(=O)N(Cc2cccc(F)c2)C1 (stereo not drawn)	8.6	11.7	-2.4	-1.7	.	.
CCOC(=O)NC(O)C(=O)c1ccc(F)cc1 (stereo not drawn)	3.3	30.0	-8.1	-4.0	.	.
O=C(COc1ccccc1)Nc1cccc(-c2nc3cc4ccccc4cc3[nH]2)c1	2.5	-10.6	86.5*	0.5	6.6	24.6*
CN(Cc1ccccc1)C(=O)OCc1cn(Cc2ccccc2)nn1	-0.5	.	-3.5	.	.	.
COc1ccc(OC)c(-c2nnc(SCC(=O)N3CCOCC3)o2)c1	1.6	3.1	18.8*	0.0	6.7	-3.2
O=C(N[C@H](Cc1ccccc1)C(=O)N1CCN(C(=O)N2CCOCC2)CC1)[C@H]1O[C@@H](n2ccc(=O)[nH]c2=O)[C@H](O)[C@@H]1O	-4.5	.	-1.3	.	.	.
O=C(c1ccccc1)c1ccccc1C(=O)c1ccccc1	-0.9	7.8	0.3	-6.4	.	.
CCN1CC2=C(OC(N)=C(C#N)C2c2ccccc2)/C(=C\c2ccccc2)C1 (stereo not drawn)	-1.2	-32.1	25.0*	1.3	12.4	7.4
S=C1SCN(Cc2ccccc2)CN1Cc1ccccc1	-2.6	23.3	1.4	0.8	.	.
COC(=O)C1CN(Cc2ccc(F)cc2)CCS(=O)(=O)N1Cc1cn(Cc2ccccc2)nn1 (stereo not drawn)	-2.3	.	-4.7	.	.	.
O=S1(=O)c2ccc(N3CCCC3)cc2Oc2ccccc2CN1Cc1cn(Cc2ccc(C(F)(F)F)cc2)nn1	5.4	.	-0.7	.	.	.
Cc1ccc(C2CC(=O)Oc3cc(O)ccc32)cc1 (stereo not drawn)	7.2	-3.2	34.0*	-0.9	-4.1	7.6
CN(C(=O)C12CC3CC(CC(C3)C1)C2)C1(C)CCS(=O)(=O)C1 (stereo not drawn)	-3.3	11.2	15.4*	-2.6	3.2	-0.1
